Results published in the M2OR odorant receptor database.

How the values were obtained:
Settings in all cases: stereoisomer not certain
UniProt Q8VGL0 = target: T1, UniProt Q8VGL0
T1 sequence (whole entry): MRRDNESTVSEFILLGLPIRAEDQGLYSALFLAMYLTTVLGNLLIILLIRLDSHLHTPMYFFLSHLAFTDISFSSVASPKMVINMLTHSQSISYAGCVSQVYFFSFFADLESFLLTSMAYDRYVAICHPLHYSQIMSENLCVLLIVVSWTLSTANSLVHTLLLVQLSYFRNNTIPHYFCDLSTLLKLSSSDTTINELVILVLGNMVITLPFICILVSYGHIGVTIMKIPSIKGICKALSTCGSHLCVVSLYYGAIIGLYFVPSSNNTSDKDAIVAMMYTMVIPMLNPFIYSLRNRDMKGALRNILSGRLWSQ
Summary of the method: (§1)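 Whether a receptor–molecule pair is responsive (active) rests on the original authors' judgment that its measured signal was statistically different from baseline. Pairs without that judgment are non-responsive (inactive). Sources used varied assay methods, commonly transient luciferase assays in mammalian cell lines.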

UniProt Q8VGU3 = target: T2, UniProt Q8VGU3
T2 sequence (whole entry): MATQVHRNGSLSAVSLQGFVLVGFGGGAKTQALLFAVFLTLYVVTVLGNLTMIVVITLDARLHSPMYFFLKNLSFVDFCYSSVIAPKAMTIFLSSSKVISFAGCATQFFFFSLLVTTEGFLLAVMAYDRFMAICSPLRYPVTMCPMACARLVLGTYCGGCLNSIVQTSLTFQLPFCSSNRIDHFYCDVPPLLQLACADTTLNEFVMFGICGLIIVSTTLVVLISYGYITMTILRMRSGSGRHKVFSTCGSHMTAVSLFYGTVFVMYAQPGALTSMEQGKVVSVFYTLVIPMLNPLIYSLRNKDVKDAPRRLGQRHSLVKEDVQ
Summary of the method: as §1

UniProt Q8VGV7 = target: T3, UniProt Q8VGV7
T3 sequence (whole entry): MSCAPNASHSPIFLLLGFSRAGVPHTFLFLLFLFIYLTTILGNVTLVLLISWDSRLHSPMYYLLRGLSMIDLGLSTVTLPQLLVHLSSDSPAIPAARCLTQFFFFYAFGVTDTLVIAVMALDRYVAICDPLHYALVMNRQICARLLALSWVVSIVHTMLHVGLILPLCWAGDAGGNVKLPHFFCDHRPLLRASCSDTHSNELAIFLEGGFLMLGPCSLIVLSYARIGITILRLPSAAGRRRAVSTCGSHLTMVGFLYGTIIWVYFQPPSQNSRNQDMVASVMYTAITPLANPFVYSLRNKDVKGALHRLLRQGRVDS
Summary of the method: as §1

UniProt Q8VGX3 = target: T4, UniProt Q8VGX3
T4 sequence (whole entry): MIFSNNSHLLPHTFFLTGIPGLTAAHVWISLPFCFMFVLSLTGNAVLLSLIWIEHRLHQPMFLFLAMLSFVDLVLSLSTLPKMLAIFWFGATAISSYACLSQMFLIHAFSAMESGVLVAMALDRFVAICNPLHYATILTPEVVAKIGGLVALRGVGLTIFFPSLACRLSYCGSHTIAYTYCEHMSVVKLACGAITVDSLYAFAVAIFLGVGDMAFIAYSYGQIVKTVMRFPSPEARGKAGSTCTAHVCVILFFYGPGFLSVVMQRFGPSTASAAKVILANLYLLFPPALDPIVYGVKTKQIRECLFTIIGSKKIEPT
Summary of the method: as §1

UniProt Q8VGX5 = target: T5, UniProt Q8VGX5
T5 sequence (whole entry): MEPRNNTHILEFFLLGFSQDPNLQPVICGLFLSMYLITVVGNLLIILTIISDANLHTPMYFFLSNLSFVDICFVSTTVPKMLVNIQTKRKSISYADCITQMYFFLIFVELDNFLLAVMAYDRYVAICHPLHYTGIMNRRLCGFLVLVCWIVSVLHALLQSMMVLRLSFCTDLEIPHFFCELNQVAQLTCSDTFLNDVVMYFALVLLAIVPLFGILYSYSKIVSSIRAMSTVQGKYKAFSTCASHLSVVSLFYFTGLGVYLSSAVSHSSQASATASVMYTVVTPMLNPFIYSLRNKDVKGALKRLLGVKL
Summary of the method: as §1

UniProt Q8VGZ2 = target: T6, UniProt Q8VGZ2
T6 sequence (whole entry): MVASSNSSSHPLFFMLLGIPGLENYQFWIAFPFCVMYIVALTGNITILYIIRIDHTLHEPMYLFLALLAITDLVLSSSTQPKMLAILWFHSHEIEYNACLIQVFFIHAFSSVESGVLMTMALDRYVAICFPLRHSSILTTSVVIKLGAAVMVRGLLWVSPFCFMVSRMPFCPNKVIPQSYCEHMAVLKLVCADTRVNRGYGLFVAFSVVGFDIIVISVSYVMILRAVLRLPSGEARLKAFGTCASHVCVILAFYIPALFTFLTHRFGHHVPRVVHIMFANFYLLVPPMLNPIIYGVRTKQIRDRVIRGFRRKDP
Summary of the method: as §1

UniProt Q8VGZ7 = target: T7, UniProt Q8VGZ7
T7 sequence (whole entry): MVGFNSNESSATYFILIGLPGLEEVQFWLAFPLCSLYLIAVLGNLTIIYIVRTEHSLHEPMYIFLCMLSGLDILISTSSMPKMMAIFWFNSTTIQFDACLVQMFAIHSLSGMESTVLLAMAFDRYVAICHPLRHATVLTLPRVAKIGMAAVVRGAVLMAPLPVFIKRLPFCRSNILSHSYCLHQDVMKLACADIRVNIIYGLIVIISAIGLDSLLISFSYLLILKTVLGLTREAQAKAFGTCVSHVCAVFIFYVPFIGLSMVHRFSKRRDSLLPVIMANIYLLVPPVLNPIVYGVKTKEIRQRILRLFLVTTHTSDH
Summary of the method: as §1

UniProt Q8VH16 = target: T8, UniProt Q8VH16
T8 sequence (whole entry): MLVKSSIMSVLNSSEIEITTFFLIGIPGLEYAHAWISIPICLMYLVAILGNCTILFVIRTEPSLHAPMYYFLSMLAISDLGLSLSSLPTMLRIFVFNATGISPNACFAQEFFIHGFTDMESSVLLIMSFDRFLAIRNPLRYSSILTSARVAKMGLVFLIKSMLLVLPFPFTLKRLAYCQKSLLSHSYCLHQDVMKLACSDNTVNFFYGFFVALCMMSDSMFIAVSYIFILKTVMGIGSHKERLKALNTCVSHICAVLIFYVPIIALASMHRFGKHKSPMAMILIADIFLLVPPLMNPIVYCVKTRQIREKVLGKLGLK
Summary of the method: as §1

UniProt Q8VH20 = target: T9, UniProt Q8VH20
T9 sequence (whole entry): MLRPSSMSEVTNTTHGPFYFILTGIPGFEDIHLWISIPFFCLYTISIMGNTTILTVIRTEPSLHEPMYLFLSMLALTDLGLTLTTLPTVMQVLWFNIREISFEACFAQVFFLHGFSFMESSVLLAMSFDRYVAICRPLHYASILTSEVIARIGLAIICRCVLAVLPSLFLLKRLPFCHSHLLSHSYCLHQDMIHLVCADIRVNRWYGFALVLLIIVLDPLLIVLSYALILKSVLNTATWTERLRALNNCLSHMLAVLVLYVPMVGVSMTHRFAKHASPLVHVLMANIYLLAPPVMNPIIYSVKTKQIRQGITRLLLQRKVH
Summary of the method: as §1

Measured: odorant receptor agonist call;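 note: active if original authors judged signal statistically different from baseline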

Cc1ccc(OC(=O)Cc2ccccc2)cc1
inactive: UniProt Q8VGL0 | UniProt Q8VGU3 | UniProt Q8VGV7 | UniProt Q8VGX3 | UniProt Q8VGX5 | UniProt Q8VGZ2 | UniProt Q8VGZ7 | UniProt Q8VH16
active: UniProt Q8VH20
